Results from ChEMBL document CHEMBL4219099, “Design, synthesis and biological evaluation of novel 7-azaspiro[3.5]nonane derivatives as GPR119 agonists” (Bioorg Med Chem, 2018).
pEC50, pIC50: −log10 of the molar value. Converted amounts (≈) assume the structure as drawn.

Legend:
[1] = target: T1, Glucose-dependent insulinotropic receptor (Homo sapiens, UniProt Q8TDV5); experiment: Agonist activity at human GPR119 expressed in Flp-In-T-Rex-HEK293 cells assessed as increase in intracellular cAMP level after 30 mins by HTRF assay; assay type: functional, cell-based
T1 sequence (Q8TDV5 whole entry): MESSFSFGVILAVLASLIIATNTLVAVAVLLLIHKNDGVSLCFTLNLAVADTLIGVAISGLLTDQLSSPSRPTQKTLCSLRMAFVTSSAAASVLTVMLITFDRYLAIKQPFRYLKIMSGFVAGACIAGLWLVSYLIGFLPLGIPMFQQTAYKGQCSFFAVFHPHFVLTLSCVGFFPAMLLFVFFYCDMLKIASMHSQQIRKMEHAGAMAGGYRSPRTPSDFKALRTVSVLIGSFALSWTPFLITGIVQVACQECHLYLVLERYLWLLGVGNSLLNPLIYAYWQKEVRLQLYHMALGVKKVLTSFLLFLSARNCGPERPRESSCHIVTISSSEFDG
Outline: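 Flp-In-T-Rex-HEK293 cells overexpressing human GPR119, tetracycline-induced 24 h, plated at 5000 cells/well in D-MEM with 1 mM IBMX and 0.01% BSA, then exposed to compound 30 min at 37 °C. cAMP read with HiRange HTRF kit. Basal cAMP subtracted from stimulated level; EC50 taken as concentration giving 50% of maximal response, fitted from dose-response curves.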

[2] = Aqueous solubility of the compound in pH 6.8 phosphate buffer after 24 hrs by HPLC analysis; assay type: physicochemical
Outline: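 Excess solid shaken in pH 6.8 phosphate buffer at 25 °C for 24 h. Suspension centrifuged at 3000 and 11000 rpm, 10 min each. Supernatant diluted in 50% aqueous acetonitrile and quantified by reversed-phase HPLC (0.1% phosphoric acid/acetonitrile, column 40 °C, UV 210 nm).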

[3] = Solubility of the compound in fasted state simulated intestinal fluid incubated for 2 hrs in shaker and subsequently incubated at 37 degC for 22 hrs in water bath by HPLC analysis; assay type: physicochemical
Outline: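 FaSSIF (pH 6.5) with excess compound shaken at 25 °C for 2 h, then held at 37 °C for 22 h. Centrifuged at 3000 and 11000 rpm, 10 min. Supernatant diluted with 50% aqueous acetonitrile or acetonitrile/methanol 1:1. Concentration by reversed-phase HPLC: 0.1% phosphoric acid/acetonitrile, column 40 °C, UV 210 nm.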

Cytochrome P450 1A2 = target: T2, Cytochrome P450 1A2 (Homo sapiens, UniProt P05177); experiment: Inhibition of CYP1A2 in human liver microsomes; assay type: ADME
T2 sequence (P05177 whole entry): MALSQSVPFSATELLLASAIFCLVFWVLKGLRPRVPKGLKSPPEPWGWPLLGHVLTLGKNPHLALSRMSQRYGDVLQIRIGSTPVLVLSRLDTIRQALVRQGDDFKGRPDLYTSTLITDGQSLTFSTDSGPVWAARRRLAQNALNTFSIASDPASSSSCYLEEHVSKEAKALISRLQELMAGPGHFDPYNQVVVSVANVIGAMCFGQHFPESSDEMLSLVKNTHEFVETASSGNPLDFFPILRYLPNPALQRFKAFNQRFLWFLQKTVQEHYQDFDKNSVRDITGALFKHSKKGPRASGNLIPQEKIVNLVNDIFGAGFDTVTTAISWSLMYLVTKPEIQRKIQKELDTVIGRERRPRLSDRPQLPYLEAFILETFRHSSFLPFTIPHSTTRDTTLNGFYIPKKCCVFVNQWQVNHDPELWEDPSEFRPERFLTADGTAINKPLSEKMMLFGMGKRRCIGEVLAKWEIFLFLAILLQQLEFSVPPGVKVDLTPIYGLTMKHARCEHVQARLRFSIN

Cytochrome P450 2C9 = Cytochrome P450 2C9 (Homo sapiens, UniProt P11712); experiment: Inhibition of CYP2C9 in human liver microsomes; assay type: ADME; conditions: for pIC50: read-out: IC50
Cytochrome P450 2C19 = Cytochrome P450 2C19 (Homo sapiens, UniProt P33261); experiment: Inhibition of CYP2C19 in human liver microsomes; assay type: ADME; conditions: for pIC50: read-out: IC50
[4] = Clearance in Sprague-Dawley rat plasma at 3 mg/kg, iv or 10 mg/kg, po by liquid chromatography-tandem mass spectrometry analysis; assay type: ADME, organism-based
Outline: (§1)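 Fasted male SD rats given a single dose, iv 3 mg/kg in 20% 2-hydroxypropyl-β-cyclodextrin or po 10 mg/kg in 0.5% methylcellulose with 0.1% Tween80. Tail-vein blood taken at time points and spun to plasma. Analyte quantified by LC-MS/MS; parameters from non-compartmental analysis.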

[5] = Oral bioavailability in Sprague-Dawley rat plasma at 10 mg/kg by liquid chromatography-tandem mass spectrometry analysis; assay type: ADME, organism-based; outline: as §1
[6] = AUC (0 to t) in Sprague-Dawley rat plasma at 10 mg/kg, po by liquid chromatography-tandem mass spectrometry analysis; assay type: ADME, organism-based; outline: as §1
Rattus norvegicus [7] = experiment: Antidiabetic activity in Zucker diabetic rat assessed as reduction in plasma glucose AUC (0 to 2 hrs) at 10 mg/kg, po pretreated for 30 mins followed by glucose challenge by oGTT assay relative to control; assay type: functional; design: scale not given: the % may be the effect or the level left
Outline: (§2)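 Male Zucker diabetic fatty and lean rats, 9 weeks old, fasted overnight. Dosed orally in 20 w/v% HP-β-CD; 30 min later given oral glucose at 2 g/kg. Tail-vein plasma glucose followed over 2 h by glucose assay kit. Glucose excursion expressed as ΔAUC 0–2 h versus vehicle; mean ± SE, Welch's t-test.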

Rattus norvegicus [8] = experiment: Antidiabetic activity in Zucker diabetic rat assessed as reduction in plasma glucose AUC (0 to 2 hrs) at 30 mg/kg, po pretreated for 30 mins followed by glucose challenge by oGTT assay relative to control; assay type: functional; design: scale not given: the % may be the effect or the level left; outline: as §2
Cytochrome P450 2D6 = Cytochrome P450 2D6 (Homo sapiens, UniProt P10635); experiment: Inhibition of CYP2D6 in human liver microsomes; assay type: ADME
[9] = Volume of distribution at steady state in Sprague-Dawley rat plasma at 3 mg/kg, iv by liquid chromatography-tandem mass spectrometry analysis; assay type: ADME, organism-based; conditions: read-out: Vdss; outline: as §1
[10] = Half life in Sprague-Dawley rat plasma at 3 mg/kg, iv by liquid chromatography-tandem mass spectrometry analysis; assay type: ADME, organism-based; outline: as §1
Cytochrome P450 3A4 = Cytochrome P450 3A4 (Homo sapiens, UniProt P08684); experiment: Inhibition of CYP3A4 in human liver microsomes; assay type: ADME
Cytochrome P450 3A4, sequence (P08684 whole entry): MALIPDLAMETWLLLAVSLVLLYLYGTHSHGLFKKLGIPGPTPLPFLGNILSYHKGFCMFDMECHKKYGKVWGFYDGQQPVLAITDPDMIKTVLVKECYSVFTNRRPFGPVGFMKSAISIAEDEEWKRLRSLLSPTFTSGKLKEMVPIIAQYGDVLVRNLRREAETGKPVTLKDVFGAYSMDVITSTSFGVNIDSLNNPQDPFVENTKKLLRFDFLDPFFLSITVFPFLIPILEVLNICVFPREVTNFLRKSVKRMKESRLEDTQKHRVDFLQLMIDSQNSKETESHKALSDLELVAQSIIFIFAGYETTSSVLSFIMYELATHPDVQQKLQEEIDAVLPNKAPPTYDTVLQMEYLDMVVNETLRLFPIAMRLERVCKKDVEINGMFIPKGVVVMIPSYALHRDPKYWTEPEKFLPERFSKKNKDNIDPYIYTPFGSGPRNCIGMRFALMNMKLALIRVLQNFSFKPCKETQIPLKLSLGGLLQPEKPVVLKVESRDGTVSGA

Cytochrome P450 2C19, sequence (P33261 whole entry): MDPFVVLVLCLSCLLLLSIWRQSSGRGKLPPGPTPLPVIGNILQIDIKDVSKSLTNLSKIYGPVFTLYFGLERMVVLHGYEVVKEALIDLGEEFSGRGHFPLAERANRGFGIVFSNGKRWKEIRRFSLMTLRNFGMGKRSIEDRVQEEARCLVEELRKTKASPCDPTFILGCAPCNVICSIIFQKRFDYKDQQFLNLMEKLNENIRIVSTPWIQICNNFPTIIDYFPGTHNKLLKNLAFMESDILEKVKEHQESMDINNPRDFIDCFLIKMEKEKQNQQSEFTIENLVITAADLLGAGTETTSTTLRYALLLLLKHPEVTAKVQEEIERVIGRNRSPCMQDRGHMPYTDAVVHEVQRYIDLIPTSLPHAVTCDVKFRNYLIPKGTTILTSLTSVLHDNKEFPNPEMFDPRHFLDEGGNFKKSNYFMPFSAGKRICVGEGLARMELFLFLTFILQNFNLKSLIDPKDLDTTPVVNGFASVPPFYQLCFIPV
Cytochrome P450 2C9, sequence (P11712 whole entry): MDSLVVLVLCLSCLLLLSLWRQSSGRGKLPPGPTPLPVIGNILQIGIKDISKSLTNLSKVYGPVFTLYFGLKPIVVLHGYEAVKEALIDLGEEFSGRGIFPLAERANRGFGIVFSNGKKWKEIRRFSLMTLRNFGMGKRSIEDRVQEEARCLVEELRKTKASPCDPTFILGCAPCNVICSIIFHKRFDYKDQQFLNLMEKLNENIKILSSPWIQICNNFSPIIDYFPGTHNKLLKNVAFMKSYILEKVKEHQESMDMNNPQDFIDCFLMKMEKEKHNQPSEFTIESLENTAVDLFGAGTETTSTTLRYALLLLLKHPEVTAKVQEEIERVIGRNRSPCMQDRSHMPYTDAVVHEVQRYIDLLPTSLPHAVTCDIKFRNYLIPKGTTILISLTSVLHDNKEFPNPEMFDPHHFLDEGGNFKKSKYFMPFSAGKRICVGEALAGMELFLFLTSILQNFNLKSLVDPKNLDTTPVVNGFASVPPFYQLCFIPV
Cytochrome P450 2D6, sequence (P10635 whole entry): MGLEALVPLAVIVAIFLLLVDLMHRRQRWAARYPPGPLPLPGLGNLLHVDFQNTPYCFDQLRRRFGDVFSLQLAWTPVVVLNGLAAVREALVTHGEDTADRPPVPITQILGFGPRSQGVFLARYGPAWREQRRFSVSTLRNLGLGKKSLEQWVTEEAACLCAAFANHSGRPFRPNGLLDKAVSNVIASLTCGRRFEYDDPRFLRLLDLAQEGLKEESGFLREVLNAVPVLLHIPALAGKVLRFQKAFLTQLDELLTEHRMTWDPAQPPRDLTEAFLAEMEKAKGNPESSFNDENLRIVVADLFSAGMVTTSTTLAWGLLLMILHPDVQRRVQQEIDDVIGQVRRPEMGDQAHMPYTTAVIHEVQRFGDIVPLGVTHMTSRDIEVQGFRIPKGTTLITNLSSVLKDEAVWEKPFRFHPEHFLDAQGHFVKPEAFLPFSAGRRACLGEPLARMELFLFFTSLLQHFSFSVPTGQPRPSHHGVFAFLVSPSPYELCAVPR

Row | SMILES | pEC50 [1] | solubility at 24 h [2] [µg/mL] | solubility at 24 h [3] [µg/mL] | other results
1 | CC(C)OC(=O)N1CCC2(CC1)CC(CCCOc1ccc(S(C)(=O)=O)c(F)c1)C2 | 7.74 | < 0.16 | 2.52 (≈ 5.71 µM) | –
2 | CCc1cnc(N2CCC3(CC2)CC(CCCOc2ccc(S(C)(=O)=O)c(F)c2)C3)nc1 | 6.91 | – | – | –
3 | CC(C)(C)OC(=O)N1CCC2(CC1)CC2CCOc1ccc(S(C)(=O)=O)cc1 (stereo unspecified) | 5.62 | – | – | –
4 | Cc1ccc(N2CCC3(CC2)CC(CCCOc2ccc(S(C)(=O)=O)cc2)C3)nc1 | 6.46 | – | – | –
5 | CC(C)c1noc(N2CCC3(CC2)CC(CCCOc2ccc(S(C)(=O)=O)cc2)C3)n1 | 7.46 | < 0.13 | 2.51 (≈ 5.61 µM) | –
6 | CCc1cnc(N2CCC3(CC2)CC(CCCOc2ccc(S(C)(=O)=O)cc2)C3)nc1 | 7.51 | < 0.12 | 0.64 (≈ 1.44 µM) | –
7 | CC(C)OC(=O)N1CCC2(CC1)CC(CCCOc1ccc(C(=O)N3CCCC3)c(F)c1)C2 | 7.54 | 3.85 (≈ 8.36 µM) | 92.4 (≈ 201 µM) | pIC50 (Cytochrome P450 1A2; read-out: IC50): > 5.00; pIC50 (Cytochrome P450 2C9): > 5.00; pIC50 (Cytochrome P450 2C19): > 5.00
8 | CC(C)(C)OC(=O)N1CCC2(CC1)CC(CCCOc1ccc(S(C)(=O)=O)c(F)c1)C2 | 8.05 | – | – | –
9 | CC1(OC(=O)N2CCC3(CC2)CC(CCCOc2ccc(S(C)(=O)=O)c(F)c2)C3)CC1 | 7.89 | < 0.15 | 1.27 (≈ 2.8 µM) | –
10 | CC(C)(C)OC(=O)N1CCC2(CC1)CC(CCCOc1ccc(S(C)(=O)=O)cc1)C2 | 7.85 | < 0.13 | 3.48 (≈ 7.95 µM) | –
11 | CC(C)OC(=O)N1CCC2(CC1)CC(CCCOc1ccc(C(=O)NCC(N)=O)c(F)c1)C2 | 7.32 | 1.77 (≈ 3.82 µM) | 18.4 (≈ 39.7 µM) | clearance [4]: 15.5 mL/min/kg; bioavailability [5]: 88.6%; AUC(0-t) [6]: 9510 ng·h/mL; IC50 (Cytochrome P450 1A2): Not Active; Activity (Rattus norvegicus [7]): 34%; Activity (Rattus norvegicus [8]): 40.2%; IC50 (Cytochrome P450 2C9): Not Active; IC50 (Cytochrome P450 2D6): Not Active; IC50 (Cytochrome P450 2C19): Not Active; Vd [9]: 1.01 L/kg; half-life [10]: 50.5 min; IC50 (Cytochrome P450 3A4): Not Active
12 | CC(C)OC(=O)N1CCC2(CC1)CC(CCCOc1ccc(C(=O)N3CC(O)C3)c(F)c1)C2 | 7.40 | 1.89 (≈ 4.09 µM) | – | pIC50 (Cytochrome P450 2C9): > 5.00; pIC50 (Cytochrome P450 2C19): > 5.00
13 | CC(C)(C)OC(=O)N1CCC2(CC1)CC(CCOc1ccc(S(C)(=O)=O)cc1)C2 | 6.74 | – | – | –
14 | CC(C)(C)OC(=O)N1CCC2(CC1)CC(CCCCOc1ccc(S(C)(=O)=O)cc1)C2 | 6.81 | – | – | –
15 | CC(C)(C)OC(=O)N1CCC2(CCC(CCCOc3ccc(S(C)(=O)=O)cc3)CC2)CC1 | 5.59 | – | – | –
16 | CC(C)OC(=O)N1CCC2(CC1)CC(CCCOc1ccc(C(=O)NC3CC3)nc1)C2 | 7.33 | 2.11 (≈ 4.91 µM) | – | –
17 | CC(C)OC(=O)N1CCC2(CC1)CC(CCCOc1ccc(C(=O)N3CCC3)c(F)c1)C2 | 7.47 | 3.43 (≈ 7.68 µM) | – | pIC50 (Cytochrome P450 2C9): > 5.00; pIC50 (Cytochrome P450 2C19): > 5.00
18 | CC(C)(C)OC(=O)N1CCC2(CC1)CC2CCCOc1ccc(S(C)(=O)=O)cc1 (stereo unspecified) | 6.08 | – | – | –
19 | CC(C)OC(=O)N1CCC2(CC1)CC(CCCOc1ccc(S(C)(=O)=O)cc1)C2 | 7.15 | 0.17 (≈ 0.401 µM) | 7.09 (≈ 16.7 µM) | –
20 | CS(=O)(=O)c1ccc(OCCCC2CC3(CCN(C(=O)OC4CCCC4)CC3)C2)cc1F | 7.64 | < 0.14 | 7.65 (≈ 16.4 µM) | –
21 | CC(C)(C)OC(=O)N1CCC2(CC1)CC(CCCOc1ccc(S(C)(=O)=O)cc1F)C2 | 7.60 | – | – | –
22 | CC(C)OC(=O)N1CCC2(CC1)CC(CCCOc1ccc(C(=O)NC3CC3)cn1)C2 | 7.20 | 2.24 (≈ 5.21 µM) | – | –
23 | CC(C)OC(=O)N1CCC2(CC1)CC(CCCOc1ccc(C(N)=O)c(F)c1)C2 | 7.28 | – | – | –
24 | CC(C)OC(=O)N1CCC2(CC1)CC(CCCOc1ccc(C(=O)N(C)C3CC3)c(F)c1)C2 | 7.17 | – | – | –
25 | CC(C)OC(=O)N1CCC2(CC1)CC(CCCOc1ccc(C(=O)NC3CC3)c(F)c1)C2 | 8.10 | 0.21 (≈ 0.47 µM) | 8.58 (≈ 19.2 µM) | –
26 | CC(C)(C)COC(=O)N1CCC2(CC1)CC(CCCOc1ccc(S(C)(=O)=O)c(F)c1)C2 | 7.51 | – | – | –
27 | CC(C)(C)OC(=O)N1CCC2(CCC(CCOc3ccc(S(C)(=O)=O)cc3)CC2)CC1 | 7.26 | – | – | –
28 | CCc1cnc(N2CCC3(CC2)CC(CCCOc2ccc(S(C)(=O)=O)cc2F)C3)nc1 | 6.65 | – | – | –
